Read-outs that look alike come from different tables or passages of the source.
What was measured:
[1] = target: T1, IYD from Haliscomenobacter hydrossis (Haliscomenobacter hydrossis, UniProt F4KU78); details: for protection of IYD against trypsin: fluorinated ligands, saturating concentration; for fold change in t1/2: relative to IYD without ligand (10 min); for fold increase in t1/2: O2N ligands, relative to IYD without ligand
T1 sequence (F4KU78 1-222): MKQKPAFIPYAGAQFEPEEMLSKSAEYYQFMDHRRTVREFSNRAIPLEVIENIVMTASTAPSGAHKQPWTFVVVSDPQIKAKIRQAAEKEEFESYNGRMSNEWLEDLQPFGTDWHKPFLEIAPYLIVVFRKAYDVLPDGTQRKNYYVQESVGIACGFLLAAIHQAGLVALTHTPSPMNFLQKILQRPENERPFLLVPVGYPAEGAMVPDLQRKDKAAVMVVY

[2] = target: T1, IYD from Haliscomenobacter hydrossis; assay: Redox titration of IYD in the presence of substrate analogues; details: for two-electron potential of IYD: in presence of ligand, −200 mV in absence of ligands; for formation of FMNsq during reductive titration: saturating ligand, anaerobic, pH 7.4, 25 °C
[3] = target: T2, trypsin from bovine pancreas (Bos taurus, UniProt P00760); assay: Potential inhibition of trypsin by ligands of IYD; type: biochemical; details: DL-BAPNA as substrate; for inhibition of trypsin: ligand at concentration saturating IYD
T2 sequence (P00760 24-246): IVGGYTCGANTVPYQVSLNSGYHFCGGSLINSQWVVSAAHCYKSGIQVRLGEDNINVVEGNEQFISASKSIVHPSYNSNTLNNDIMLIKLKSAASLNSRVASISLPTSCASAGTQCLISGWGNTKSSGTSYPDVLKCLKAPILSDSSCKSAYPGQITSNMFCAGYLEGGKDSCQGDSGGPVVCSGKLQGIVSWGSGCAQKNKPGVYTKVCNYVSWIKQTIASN
Summary of the method: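 4-Nitroaniline formation read at 405 nm (ε = 9920 M⁻¹cm⁻¹) every 15 s for 5 min. Rate taken by linear regression over the first 2 min. Repeated independently twice.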

[4] = target: T1, IYD from Haliscomenobacter hydrossis; assay: biochemical; type: binding
[5] = target: T1, IYD from Haliscomenobacter hydrossis; details: deiodination; ref Kozyryev et al.[26]; cited from earlier work
[6] = target: T1, IYD from Haliscomenobacter hydrossis; details: IYD with FMNox; ref Kozyryev et al.[26]; cited from earlier work
[7] = target: T3, E91K/K116E variant of IYD (Haliscomenobacter hydrossis, UniProt F4KU78, E91K/K116E); assay: Affinity of ligands to E91K/K116E variant of IYD; type: binding
[8] = target: T3, E91K/K116E variant of IYD; assay: Catalytic dehalogenation by E91K/K116E variant of IYD; type: biochemical
[9] = target: T3, E91K/K116E variant of IYD; assay: Limited proteolysis of E91K/K116E variant of IYD by trypsin; details: relative to absence of ligands
[10] = target: T1, IYD from Haliscomenobacter hydrossis; type: biochemical; details: equimolar concentrations of substrate, anaerobic
[11] = target: T1, IYD from Haliscomenobacter hydrossis; assay: Catalytic deiodination; type: biochemical; details: for kcat (s^−1) × 10^−2 / Km: deiodination, 100 mM potassium phosphate pH 7.4, 25 °C
Catalytic deiodination [12] = substrate: N[C@H](Cc1ccc(O)c(I)c1)C(=O)O; assay: Catalytic deiodination; type: biochemical, Haliscomenobacter hydrossis; details: other: deiodination, 100 mM potassium phosphate pH 7.4, 25 °C
Catalytic deiodination [13] = substrate: O=C(O)[C@@H](O)Cc1ccc(O)c(I)c1; assay: Catalytic deiodination; type: biochemical, Haliscomenobacter hydrossis; details: other: deiodination, 100 mM potassium phosphate pH 7.4, 25 °C
[14] = IYD with FMNox, 110 mM potassium phosphate pH 7.4, 25 °C

NCCc1ccc(O)c(F)c1 [F-tyramine]
protection of IYD against trypsin [1]: protected IYD against trypsin | two-electron potential of IYD [2]: −225 mV | formation of FMNsq during reductive titration [2]: not detected | inhibition of trypsin [3]: inhibited trypsin | Kd [4, 14]: 730 ± 140 µM

N[C@@H](Cc1ccc(O)c(I)c1)C(=O)O [I-Tyr, L-3-iodotyrosine, reference compound]
fold change in t1/2 [1]: 2.2 | inhibition of trypsin [3]: not due to general inhibition of trypsin | Km [5]: 49 ± 10 µM | kcat (s^−1) × 10^−2 [5]: 60 ± 0.5 s^−1 × 10^−2 | Kd [6]: 5.7 ± 0.4 µM | Kd [7]: 85 ± 14 µM | catalytic dehalogenation [8]: No catalytic dehalogenation could be detected | protection of variant from trypsin [9]: over a twofold protection

NC(=O)[C@@H](N)Cc1ccc(O)c([N+](=O)[O-])c1 [O2N-tyrosinamide]
fold increase in t1/2 [1]: 3.0 | inhibition of trypsin [3]: not the consequence of a general inhibition of trypsin | Kd [4, 14]: 2.4 ± 0.1 µM | ability to oxidize reduced IYD (FMNhq) [10]: capable of oxidizing FMNhq to regenerate the initial FMNox spectrum

N[C@@H](Cc1ccc(O)c(F)c1)C(=O)O [F-Tyr, L-3-fluorotyrosine, reference compound]
formation of FMNsq during reductive titration [2]: consistent with the neutral form of FMNsq | Kd [4]: 97 ± 3 µM | decrease in affinity relative to I-Tyr ([4]; IYD with FMNox): more than 10 fold

O=C(O)[C@@H](O)Cc1ccc(O)c(I)c1 [I-HPLA, (S)-3-(4-hydroxy-3-iodophenyl)lactic acid]
Kd [4]: > 3000 µM

O=C(O)[C@@H](O)Cc1ccc(O)c([N+](=O)[O-])c1 [O2N-HPLA, (S)-3-(4-hydroxy-3-nitrophenyl)lactic acid]
fold increase in t1/2 [1]: 2.1 | inhibition of trypsin catalysis ([3]; ligand at twice its Kd value): no more than 25% | Kd [4]: 180 ± 4 µM | ability to oxidize reduced IYD (FMNhq) [10]: capable of oxidizing FMNhq to regenerate the initial FMNox spectrum

N[C@H](Cc1ccc(O)c(I)c1)C(=O)O [D-I-Tyr, D-3-iodotyrosine]
fold change in t1/2 [1]: 0.62 | inhibition of trypsin [3]: mild inhibitor of trypsin | Kd [4]: 270 ± 15 µM | Kd [7]: 200 ± 30 µM | catalytic dehalogenation [8]: No catalytic dehalogenation could be detected | protection of variant from trypsin [9]: over a twofold protection

NCCc1ccc(O)c([N+](=O)[O-])c1 [O2N-tyramine]
fold increase in t1/2 [1]: 2.7 | weakening of binding relative to O2N-Tyr ([4]; IYD with FMNox): 70 fold | Kd [4, 14]: 280 ± 10 µM | ability to oxidize reduced IYD (FMNhq) [10]: capable of oxidizing FMNhq to regenerate the initial FMNox spectrum

O=C(O)CCc1ccc(O)c(I)c1 [I-HPPA, 3-(4-hydroxy-3-iodophenyl)propanoic acid]
Kd [4]: > 4000 µM | decrease in affinity relative to I-Tyr ([4]; IYD with FMNox): at least 700 fold | kcat (s^−1) × 10^−2 [11]: <9.3 × 10^−3^e s^−1 × 10^−2 | kcat as percentage of that for I-Tyr ([11]; set by detection limit of deiodinated product HPPA): ≤ 0.015%

NCCc1ccc(O)c(I)c1 [I-tyramine]
fold change in t1/2 [1]: 2.7 | Kd [4, 14]: 99 ± 10 µM | decrease in kcat for dehalogenation relative to I-Tyr [11]: more than 30 fold | decrease in kcat/Km of dehalogenation relative to I-Tyr [11]: more than 900 fold | Km [11]: 1470 ± 450 µM | kcat (s^−1) × 10^−2 [11]: 1.8 ± 0.3 s^−1 × 10^−2

NC(=O)C(N)Cc1ccc(O)c(I)c1 (stereo not shown) [I-tyrosinamide]
fold change in t1/2 [1]: 2.7 | Kd [4, 14]: 7 ± 0.2 µM | decrease in kcat for dehalogenation relative to I-Tyr [11]: more than 30 fold | decrease in kcat/Km of dehalogenation relative to I-Tyr [11]: more than 900 fold | Km [11]: 2410 ± 410 µM | kcat (s^−1) × 10^−2 [11]: 1.7 ± 0.2 s^−1 × 10^−2

NC(=O)[C@@H](N)Cc1ccc(O)c(F)c1 [F-tyrosinamide]
protection of IYD against trypsin [1]: protected IYD against trypsin | two-electron potential of IYD [2]: −236 mV | formation of FMNsq during reductive titration [2]: not detected | Kd [4, 14]: 77 ± 3 µM

B1: IYD from Haliscomenobacter hydrossis (Haliscomenobacter hydrossis DSM 1100) (protein)
chain: T1 sequence (F4KU78 1-222)
Km (Catalytic deiodination [12]): 7900 ± 4000 µM | kcat (Catalytic deiodination [12]): 0.027 ± 0.01 s⁻¹ | kcat/Km (Catalytic deiodination [12]): 3.4 ± 1 M⁻¹ s⁻¹ | Km (Catalytic deiodination [13]): 270 ± 30 µM | kcat (Catalytic deiodination [13]): 0.013 ± 0.001 s⁻¹ | kcat/Km (Catalytic deiodination [13]): 47 ± 5 M⁻¹ s⁻¹

From PMC11408085 (Biochemistry, 2024)
